# According to ChEMBL document CHEMBL5724801, “EUbOPEN Chemogenomics Library - Multiplex” (2024):
# “And” between values parts separate entries of the source, which are not always exact repeats. Identical values can stand only once.
# Test system: U2OS
# Assay: Multiplex assay against U2OS
# Type: toxicity, cell-based
# Conditions: human
# Procedure, shortened: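 Compound was added to live cells that had been stained at seeding with Hoechst33342, BioTracker Green Microtubule Cytoskeleton Dye, MitoTracker Red and Annexin V Alexa Fluor 680, and imaging followed on a CQ1 microscope at 37°C and 5% CO2. CellPathfinder machine-learning gating divided cells into Hoechst high-intensity objects or normal cells, normal cells into healthy, pyknosed or fragmented nuclei, and pyknosed cells into mitotic or apoptotic. Tubulin, mitochondrial-mass and membrane-permeability phenotypes are per cents of healthy-nucleus cells.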
# [1] = 12 h, 1 µM, compound concentration 1 uM
# [2] = 12 h, 10 µM, compound concentration 10 uM
# [3] = 24 h, 1 µM, compound concentration 1 uM
# [4] = 24 h, 10 µM, compound concentration 10 uM
# [5] = 48 h, 1 µM, compound concentration 1 uM
# [6] = 48 h, 10 µM, compound concentration 10 uM
structure (smiles),measurement,setting,value
CN1CC[C@@]23CCCC[C@@H]2[C@@H]1Cc1ccc(O)cc13.O=C(O)C(O)C(O)C(=O)O,Population Apoptotic (%),[1],38.64% and 62.96%
same,Population Fragmented Nuclei (%),[1],1.53% and 2.17%
same,Population Healthy Nuclei (%),[1],88.86% and 78.26%
same,Population Hoechst High Intensity Objects (%),[1],1.51% and 0%
same,Population Membrane Permeable-Phenotype (%),[1],1.23% and 1.85%
same,Population Mitochondria Different-Phenotype (%),[1],0% and 11.11%
same,Population Mitotic Cells (%),[1],61.36% and 37.04%
same,Population Normal (%),[1],98.49% and 100%
same,Population Pyknosed Nuclei (%),[1],9.61% and 19.57%
same,Population Tubulin-Different-Phenotype (%),[1],0%
same,Population Apoptotic (%),[2],33.33% and 60%
same,Population Healthy Nuclei (%),[2],88.89% and 58.2%
same,Population Hoechst High Intensity Objects (%),[2],0%
same,Population Membrane Permeable-Phenotype (%),[2],1.19% and 4.7%
same,Population Mitochondria Different-Phenotype (%),[2],0.89% and 6.71%
same,Population Mitotic Cells (%),[2],66.67% and 40%
same,Population Normal (%),[2],100%
same,Population Pyknosed Nuclei (%),[2],9.52% and 5.86%
same,Population Tubulin-Different-Phenotype (%),[2],1.49% and 0.67%
same,Total Cell Count,[2],378 and 256
same,Population Apoptotic (%),[3],53.33% and 66.67%
same,Population Fragmented Nuclei (%),[3],1.7% and 1.75%
same,Population Healthy Nuclei (%),[3],91.36% and 85.96%
same,Population Hoechst High Intensity Objects (%),[3],1.22% and 0%
same,Population Membrane Permeable-Phenotype (%),[3],0.68% and 2.72%
same,Population Mitotic Cells (%),[3],46.67% and 33.33%
same,Population Normal (%),[3],98.78% and 100%
same,Population Pyknosed Nuclei (%),[3],6.94% and 12.28%
same,Population Tubulin-Different-Phenotype (%),[3],0.51% and 0.68%
same,Population Apoptotic (%),[4],32.2% and 38.89%
same,Population Healthy Nuclei (%),[4],87.76% and 63.54%
same,Population Hoechst High Intensity Objects (%),[4],0%
same,Population Membrane Permeable-Phenotype (%),[4],1.07% and 3.28%
same,Population Mitochondria Different-Phenotype (%),[4],0.43% and 3.83%
same,Population Mitotic Cells (%),[4],67.8% and 61.11%
same,Population Normal (%),[4],100%
same,Population Pyknosed Nuclei (%),[4],11.11% and 6.25%
same,Population Tubulin-Different-Phenotype (%),[4],1.07% and 1.09%
same,Total Cell Count,[4],531 and 288
same,Population Apoptotic (%),[5],45.92% and 51.61%
same,Population Fragmented Nuclei (%),[5],4.22% and 1.42%
same,Population Healthy Nuclei (%),[5],87.82% and 87.54%
same,Population Hoechst High Intensity Objects (%),[5],0.88% and 0%
same,Population Membrane Permeable-Phenotype (%),[5],0.55% and 2.44%
same,Population Mitochondria Different-Phenotype (%),[5],0.09% and 6.91%
same,Population Mitotic Cells (%),[5],54.08% and 48.39%
same,Population Normal (%),[5],99.12% and 100%
same,Population Pyknosed Nuclei (%),[5],7.95% and 11.03%
same,Population Tubulin-Different-Phenotype (%),[5],0.37% and 1.22%
same,Population Apoptotic (%),[6],45.36% and 57.14%
same,Population Healthy Nuclei (%),[6],87.24% and 75.39%
same,Population Hoechst High Intensity Objects (%),[6],0.1% and 0%
same,Population Membrane Permeable-Phenotype (%),[6],0.68% and 1.72%
same,Population Mitochondria Different-Phenotype (%),[6],0.34% and 3.09%
same,Population Mitotic Cells (%),[6],54.64% and 42.86%
same,Population Normal (%),[6],99.9% and 100%
same,Population Pyknosed Nuclei (%),[6],9.59% and 7.25%
same,Population Tubulin-Different-Phenotype (%),[6],0.45% and 0.34%
same,Total Cell Count,[6],1012 and 386
COc1ccc(CC(=O)NC(N/C(=N/C#N)Nc2cccc3ncccc23)C(C)(C)C)cc1OC (stereo unspecified),Population Apoptotic (%),[1],40.91% and 47.06%
same,Population Fragmented Nuclei (%),[1],2.4% and 0.62%
same,Population Healthy Nuclei (%),[1],91.73% and 88.89%
same,Population Hoechst High Intensity Objects (%),[1],0%
same,Population Membrane Permeable-Phenotype (%),[1],1.16% and 5.56%
same,Population Mitochondria Different-Phenotype (%),[1],0.87% and 4.86%
same,Population Mitotic Cells (%),[1],59.09% and 52.94%
same,Population Normal (%),[1],100%
same,Population Pyknosed Nuclei (%),[1],5.87% and 10.49%
same,Population Tubulin-Different-Phenotype (%),[1],0.87% and 0.69%
same,Total Cell Count,[1],375 and 162
same,Population Apoptotic (%),[2],51.35% and 40%
same,Population Fragmented Nuclei (%),[2],1.67% and 2.27%
same,Population Healthy Nuclei (%),[2],88.02% and 82.58%
same,Population Hoechst High Intensity Objects (%),[2],0%
same,Population Membrane Permeable-Phenotype (%),[2],1.27% and 3.67%
same,Population Mitochondria Different-Phenotype (%),[2],0.63% and 8.26%
same,Population Mitotic Cells (%),[2],48.65% and 60%
same,Population Normal (%),[2],100%
same,Population Pyknosed Nuclei (%),[2],10.31% and 15.15%
same,Population Tubulin-Different-Phenotype (%),[2],1.58% and 0.92%
same,Total Cell Count,[2],359 and 132
same,Population Apoptotic (%),[3],33.33% and 61.54%
same,Population Fragmented Nuclei (%),[3],1.96% and 2.31%
same,Population Healthy Nuclei (%),[3],85.66% and 85.65%
same,Population Hoechst High Intensity Objects (%),[3],0%
same,Population Membrane Permeable-Phenotype (%),[3],1.15% and 3.78%
same,Population Mitochondria Different-Phenotype (%),[3],0.46% and 6.49%
same,Population Mitotic Cells (%),[3],66.67% and 38.46%
same,Population Normal (%),[3],100%
same,Population Pyknosed Nuclei (%),[3],12.38% and 12.04%
same,Population Tubulin-Different-Phenotype (%),[3],0.92% and 0%
same,Total Cell Count,[3],509 and 216
same,Population Apoptotic (%),[4],35.56% and 50%
same,Population Fragmented Nuclei (%),[4],1.44% and 1.79%
same,Population Healthy Nuclei (%),[4],89.32% and 87.5%
same,Population Hoechst High Intensity Objects (%),[4],0%
same,Population Membrane Permeable-Phenotype (%),[4],1.61% and 2.04%
same,Population Mitochondria Different-Phenotype (%),[4],0.46% and 4.08%
same,Population Mitotic Cells (%),[4],64.44% and 50%
same,Population Normal (%),[4],100%
same,Population Pyknosed Nuclei (%),[4],9.24% and 10.71%
same,Population Tubulin-Different-Phenotype (%),[4],2.07% and 0.68%
same,Total Cell Count,[4],487 and 168
same,Population Apoptotic (%),[5],60.47% and 47.73%
same,Population Fragmented Nuclei (%),[5],1.92% and 2.62%
same,Population Healthy Nuclei (%),[5],88.91% and 85.86%
same,Population Hoechst High Intensity Objects (%),[5],0%
same,Population Membrane Permeable-Phenotype (%),[5],0.36% and 2.13%
same,Population Mitochondria Different-Phenotype (%),[5],0.36% and 2.74%
same,Population Mitotic Cells (%),[5],39.53% and 52.27%
same,Population Normal (%),[5],100%
same,Population Pyknosed Nuclei (%),[5],9.17% and 11.52%
same,Population Tubulin-Different-Phenotype (%),[5],0.96% and 0.61%
same,Total Cell Count,[5],938 and 382
same,Population Apoptotic (%),[6],53.62% and 57.5%
same,Population Fragmented Nuclei (%),[6],3.32% and 2.81%
same,Population Healthy Nuclei (%),[6],89.53% and 83.16%
same,Population Hoechst High Intensity Objects (%),[6],0%
same,Population Membrane Permeable-Phenotype (%),[6],0.93% and 3.38%
same,Population Mitochondria Different-Phenotype (%),[6],0.35% and 2.53%
same,Population Mitotic Cells (%),[6],46.38% and 42.5%
same,Population Normal (%),[6],100%
same,Population Pyknosed Nuclei (%),[6],7.15% and 14.04%
same,Population Tubulin-Different-Phenotype (%),[6],1.62% and 0.84%
COc1cc(N2CCN(C)CC2)ccc1Nc1nccc(-c2cn(C)c3cnccc23)n1,Population Apoptotic (%),[1],42.42% and 21.43%
same,Population Fragmented Nuclei (%),[1],1.36% and 2.74%
same,Population Healthy Nuclei (%),[1],89.7% and 78.08%
same,Population Hoechst High Intensity Objects (%),[1],0.27% and 0%
same,Population Membrane Permeable-Phenotype (%),[1],5.14% and 14.04%
same,Population Mitotic Cells (%),[1],57.58% and 78.57%
same,Population Normal (%),[1],99.73% and 100%
same,Population Pyknosed Nuclei (%),[1],8.94% and 19.18%
same,Population Tubulin-Different-Phenotype (%),[1],5.14% and 4.39%
same,Total Cell Count,[1],370 and 146
same,Population Apoptotic (%),[2],48.67% and 23.94%
same,Population Fragmented Nuclei (%),[2],6.32% and 4.8%
same,Population Healthy Nuclei (%),[2],61.21% and 38.4%
same,Population Hoechst High Intensity Objects (%),[2],0%
same,Population Membrane Permeable-Phenotype (%),[2],33.33% and 66.67%
same,Population Mitotic Cells (%),[2],51.33% and 76.06%
same,Population Normal (%),[2],100%
same,Population Pyknosed Nuclei (%),[2],32.47% and 56.8%
same,Population Tubulin-Different-Phenotype (%),[2],60.56% and 58.33%
same,Total Cell Count,[2],348 and 125
same,Population Apoptotic (%),[3],46.67% and 20.69%
same,Population Fragmented Nuclei (%),[3],0.88% and 3.53%
same,Population Healthy Nuclei (%),[3],89.18% and 79.41%
same,Population Hoechst High Intensity Objects (%),[3],0%
same,Population Membrane Permeable-Phenotype (%),[3],3.96% and 9.63%
same,Population Mitotic Cells (%),[3],53.33% and 79.31%
same,Population Normal (%),[3],100%
same,Population Pyknosed Nuclei (%),[3],9.93% and 17.06%
same,Population Tubulin-Different-Phenotype (%),[3],3.71% and 5.19%
same,Total Cell Count,[3],453 and 170
same,Population Apoptotic (%),[4],79.82% and 63.75%
same,Population Fragmented Nuclei (%),[4],10.27% and 17.39%
same,Population Healthy Nuclei (%),[4],55.29% and 24.64%
same,Population Hoechst High Intensity Objects (%),[4],0%
same,Population Membrane Permeable-Phenotype (%),[4],25.68% and 44.12%
same,Population Mitotic Cells (%),[4],20.18% and 36.25%
same,Population Normal (%),[4],100%
same,Population Pyknosed Nuclei (%),[4],34.44% and 57.97%
same,Population Tubulin-Different-Phenotype (%),[4],53.55% and 44.12%
same,Total Cell Count,[4],331 and 138
same,Population Apoptotic (%),[5],46.51% and 48.94%
same,Population Fragmented Nuclei (%),[5],1.87% and 5.31%
same,Population Healthy Nuclei (%),[5],87.42% and 75.51%
same,Population Hoechst High Intensity Objects (%),[5],0%
same,Population Membrane Permeable-Phenotype (%),[5],1.42% and 4.86%
same,Population Mitotic Cells (%),[5],53.49% and 51.06%
same,Population Normal (%),[5],100%
same,Population Pyknosed Nuclei (%),[5],10.71% and 19.18%
same,Population Tubulin-Different-Phenotype (%),[5],2.14% and 3.78%
same,Population Apoptotic (%),[6],82.73% and 95.65%
same,Population Fragmented Nuclei (%),[6],15.62% and 15.79%
same,Population Hoechst High Intensity Objects (%),[6],0%
same,Population Membrane Permeable-Phenotype (%),[6],15.15% and 25%
same,Population Normal (%),[6],100%
same,Population Pyknosed Nuclei (%),[6],30.14% and 69.17%
same,Population Tubulin-Different-Phenotype (%),[6],53.54% and 40%
same,Total Cell Count,[6],365 and 133
